# Experimental data published in ChEMBL document CHEMBL1132415, “Domain-structured N1,N2-derivatized hydrazines as inhibitors of ribonucleoside diphosphate reductase: redox-cycling considerations” (J Med Chem, 1999).
# What was measured:
# [1] = (§1) Activity against metalloenzyme Ribonucleoside diphosphate reductase was evaluated from a subcutaneously growing murine tumor (sarcoma 180) implanted in B6D2F3 male mice at 0.1 conc
# Procedure, shortened: (§2)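 RdR from excised subcutaneous sarcoma 180 tumors in male B6D2F3 mice; chelators supplied in DMF. Enzyme-started at 37 °C, stopped by boiling at 0, 10, 20 min. Cytidine/deoxycytidine separated by cellulose TLC, radioactivity scanned. Protein by BSA-standard method.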
# [2] = Activity against metalloenzyme Ribonucleoside diphosphate reductase was evaluated from a subcutaneously growing murine tumor (sarcoma 180) implanted in B6D2F3 male mice at 1.0 conc; procedure, shortened: as §2
# [3] = (§3) Activity against metalloenzyme Ribonucleoside diphosphate reductase was evaluated from a subcutaneously growing murine tumor (sarcoma 180) implanted in B6D2F3 male mice at 0.01 conc; procedure, shortened: as §2
# [4] = Inhibition of metalloenzyme Ribonucleoside diphosphate reductase.; parameters: concentration or dose not given beside the values; conditions: concentration not given here; procedure, shortened: as §2
# [5] = (§4) Activity against metalloenzyme Ribonucleoside diphosphate reductase was evaluated from a subcutaneously growing murine tumor (sarcoma 180) implanted in B6D2F3 male mice, in reference to hydroxy-urea at 0.1 conc
# [6] = as §3; procedure, shortened: as §2; remark: listed apart in the source
# [7] = Activity against metalloenzyme Ribonucleoside diphosphate reductase was evaluated from a subcutaneously growing murine tumor (sarcoma 180) implanted in B6D2F3 male mice, in reference to hydroxy-urea at 0.007 conc
# [8] = Activity against metalloenzyme Ribonucleoside diphosphate reductase was evaluated from a subcutaneously growing murine tumor (sarcoma 180) implanted in B6D2F3 male mice at 0.033 conc; procedure, shortened: as §2
# [9] = Activity against metalloenzyme Ribonucleoside diphosphate reductase was evaluated from a subcutaneously growing murine tumor (sarcoma 180) implanted in B6D2F3 male mice at 0.00033 conc; procedure, shortened: as §2
# [10] = Activity against metalloenzyme Ribonucleoside diphosphate reductase was evaluated from a subcutaneously growing murine tumor (sarcoma 180) implanted in B6D2F3 male mice, in reference to hydroxy-urea at 0.033 conc
# [11] = Activity against metalloenzyme Ribonucleoside diphosphate reductase was evaluated from a subcutaneously growing murine tumor (sarcoma 180) implanted in B6D2F3 male mice at 0.0033 conc; procedure, shortened: as §2
# [12] = as §4; remark: listed apart in the source
# [13] = as §1; procedure, shortened: as §2; remark: listed apart in the source
# [14] = Activity against metalloenzyme Ribonucleoside diphosphate reductase was evaluated from a subcutaneously growing murine tumor (sarcoma 180) implanted in B6D2F3 male mice at 0.027 conc; procedure, shortened: as §2
# [15] = Activity against metalloenzyme Ribonucleoside diphosphate reductase was evaluated from a subcutaneously growing murine tumor (sarcoma 180) implanted in B6D2F3 male mice at 0.0002 conc; procedure, shortened: as §2
# [16] = Activity against metalloenzyme Ribonucleoside diphosphate reductase was evaluated from a subcutaneously growing murine tumor (sarcoma 180) implanted in B6D2F3 male mice at 0.002 conc; procedure, shortened: as §2
# [17] = Activity against metalloenzyme Ribonucleoside diphosphate reductase was evaluated from a subcutaneously growing murine tumor (sarcoma 180) implanted in B6D2F3 male mice at 0.02 conc; procedure, shortened: as §2
Compound,inhibition [2] [%],inhibition [4] [%],inhibition [6] [%],further results
"Copper(II) Chelate of 1-[Pyridoxylidene]-2-[3',5'-chloro-2'-pyridyl]hydrazine Sulfate",85,81,–,inhibition [1]: 83%; inhibition [3]: 37%
CCOC(=O)C[n+]1ccc(C(=O)N/N=C/c2cc(Br)ccc2O)cc1,–,81,0,–
Cc1ncc(CO)c(/C=N/Nc2ccccn2)c1O,–,–,72,inhibition [7]: 15%
CCOC(=O)C[n+]1cc(CO)c(/C=N/Nc2ncccn2)c(O)c1C,79,72,79,inhibition [1]: 76%
CC(=O)OCc1cnc(C)c(O)c1/C=N/Nc1ncccn1,–,–,–,inhibition [3]: 30%
C[n+]1ccccc1N/N=C/c1cc(Cl)cc(Cl)c1O,–,–,–,inhibition [8]: 58%; inhibition [9]: 8%; inhibition [10]: 82%; inhibition [11]: 34%
Cc1ncc(CO)c(/C=N/CC/N=C/c2c(CO)cnc(C)c2O)c1O,–,–,–,inhibition [3]: 0%
CC(=O)OCc1cnc(C)c(OC(C)=O)c1/C=N/Nc1ncccn1,79,73,24,inhibition [12]: 37%; inhibition [13]: 43%
Cc1ncc(CO)c(/C=N/NC(=O)c2ccnc3ccccc23)c1O,–,81,–,inhibition [14]: 63%; inhibition [15]: 11%
Oc1ccc(Br)cc1/C=N/Nc1ccccn1,–,–,0,–
Cc1ncc(CO)c(/C=N/Nc2nc(Cl)c(Cl)c(Cl)c2Cl)c1O,43,72,25,inhibition [13]: 18%
Cc1ncc(CO)c(/C=N/NC(=O)c2cc[n+](C)cc2)c1O,–,–,0,–
1:2 Copper(II):1-[5'-Bromosalicylidene]-2-[isonicotinoyl]-hydrazine Formate Complex,59,73,22,inhibition [1]: 28%
Cc1ncc(CO)c(/C=N/Nc2ncccn2)c1O,78,78,–,–
Cc1ncc(CO)c(/C=N/Nc2ncc(Cl)cc2Cl)c1O,83,72,79,inhibition [3]: 78%
Oc1c(Cl)cc(Cl)cc1/C=N/Nc1ccccn1,–,82,–,inhibition [8]: 65%; inhibition [9]: 12%; inhibition [11]: 34%
Cc1ncc(CO)c(/C=N/Nc2nnc(N/N=C/c3c(CO)cnc(C)c3O)c3ccccc23)c1O,–,–,–,inhibition [3]: 0%
CC(=O)OCc1cnc(C)c(OC(C)=O)c1/C=N/Nc1ccccn1,–,–,–,inhibition [12]: 37%; inhibition [1]: 68%; inhibition [13]: 68%; inhibition [3]: 31%; inhibition [5]: 37%
Cc1ncc(CO)c(/C=N/Nc2[nH]cnc3ncnc2-3)c1O,–,81,–,inhibition [8]: 72%; inhibition [9]: 18%; inhibition [11]: 21%
Copper(II) Chelate of 1-[Pyridoxylidene]-2-[5'-chloro-2'-pyridyl]hydrazine Sulfate,82,81,–,inhibition [1]: 65%; inhibition [3]: 27%

# Second part, led by results:
inhibition [2] [%],inhibition [4] [%],inhibition [6] [%],Compound,further results
86,73,–,Copper(II)-Chelate of 1-[Pyridoxylidene]-2-[2'-pyrimidyl]-hydrazine Sulfate,inhibition [1]: 78%; inhibition [3]: 38%; inhibition [5]: 37%
71,72,35,1:2 Copper(II):1-[5'-Bromosalicylidene]-2-[N-(ethoxy-carbonylmethyl)isonicotinoyl]hydrazine Sulfate Complex,inhibition [1]: 64%
–,81,0,Cc1c(O)c(/C=N/N=c2\ccccn2C)c(CO)c[n+]1C,–
–,–,0,C[n+]1ccc(C(=O)N/N=C/c2cc(Cl)cc(Cl)c2O)cc1,–
0,15,–,Cc1cc(O)nc(N/N=C/c2c(CO)cnc(C)c2O)n1,–
–,15,–,Cc1c(O)c(/C=N/Nc2ncccn2)c(CO)c[n+]1C,–
–,81,–,CCOC(=O)C[n+]1ccc(C(=O)N/N=C/c2cc(Cl)ccc2O)cc1,inhibition [16]: 10%; inhibition [17]: 77%; inhibition [15]: 18%
–,–,0,COc1ccc(COC(=O)N/N=C/c2c(CO)cnc(C)c2O)cc1,–
–,–,0,Cc1c(O)c(/C=N/NC(=O)c2cc[n+](C)cc2)c(CO)c[n+]1C,–
–,15,–,CCOC(=O)C[n+]1cc(CO)c(/C=N/Nc2ccccn2)c(O)c1C,–
